The source of these data is ChEMBL document CHEMBL5104224, “Alkyltriphenylphosphonium turns naphthoquinoneimidazoles into potent membrane depolarizers against mycobacteria” (RSC Med Chem, 2022).

The nature of data set [1]: Aqueous solubility of compound at pH 7.4 measured after 24 hrs. Format: physicochemical. To be noted: buffer. The method, boiled down:
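Stock in DMSO diluted to 100 μM in Universal buffer pH 7.4 with 1% DMSO. Agitated on filter plates for 24 h at 25°C, then filtered and the filtrate diluted with acetonitrile. Concentration read by UV absorbance against calibration curves made in buffer/acetonitrile 80:20. At least 3 occasions, using different stocks.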

Data set [2] can be described thus: Selectivity index, ratio of IC50 for cytotoxicity against African green monkey Vero E6 cells to MIC50 for antimycobacterial activity against Mycobacterium tuberculosis H37Rv ATCC 27294. Format: toxicity, cell-based, Vero C1008. Conditions: read-out: Selectivity Index. The procedure, abridged:
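SI is the ratio of a Vero E6 IC50 to an H37Rv MIC50. Vero E6 cells in DMEM + 10% heat-inactivated FBS, 1% penicillin; 30,000 cells/well, 24 h adherence, then compound for 48 h (0.5% DMSO), 37°C, 5% CO2. MTS read at 490 nm after 3 h; IC50 from sigmoidal viability fit, ≥3 determinations. MIC50 by broth dilution: 50% growth inhibition versus drug-free control.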

Data set [3] in a line: Selectivity index, ratio of IC50 for cytotoxicity against African green monkey Vero E6 cells to MIC50 for antimycobacterial activity against Mycobacterium bovis BCG ATCC 35734. Format: toxicity, cell-based, Vero C1008. To be noted: read-out: Selectivity Index.

For `CCCCn1c2c([n+](C3CCC4(CCCCC4)CC3)c1C)C(=O)c1ccccc1C2=O.[Br-]`, the concentration in solution in data set [1] (solubility at 24 h) was 118 µM. In the case of `Cc1nc2c(n1CCCCCCCCC[P+](c1ccccc1)(c1ccccc1)c1ccccc1)C(=O)c1ccccc1C2=O`, the results for the selectivity ratio in data set [2] and in data set [3] were 34 and 21, respectively. With `Cc1nc2c(n1CCCCCCCCCCC[P+](c1ccccc1)(c1ccccc1)c1ccccc1)C(=O)c1ccccc1C2=O`, the selectivity ratio worked out at 5 in data set [2] and 11 in data set [3]. Compound `CCCCCCCCn1c2c([n+](CCCC)c1C)C(=O)c1ccccc1C2=O.[Br-]` yielded a solubility at 24 h in data set [1] of 118 µM. Consider `Cc1nc2c(n1CCCCCCCCCCC[P+](C1CCCCC1)(C1CCCCC1)C1CCCCC1)C(=O)c1ccccc1C2=O`, for which the selectivity ratio in data set [3] worked out at 7.

As usually defined, the solubility is how much of the substance goes into solution per volume.
